Here are results for 15 compounds from ChEMBL document CHEMBL1135937, “Further studies on conformationally constrained tricyclic tropane analogues and their uptake inhibition at monoamine transporter sites: synthesis of (Z)-9-(substituted arylmethylene)-7-azatricyclo[4.3.1.0(3,7)]decanes as a novel class of serotonin transporter inhibitors” (J Med Chem, 2002).

Broadly, the Ki is the dissociation constant of the complex between target and ligand, obtained from inhibition or displacement. Read a low Ki as higher affinity.

Experiment [1] in a line: Uptake ratio Ki of norepinephrine relative to dopamine at monoamine transporter.
The target of experiment [2] is Norepinephrine transporter (Rattus norvegicus, UniProt Q9WTR4). Briefly: Ability to inhibit high affinity reuptake of [3H]-NE (Norepinephrine transporter) into nerve ending synaptosomes prepared from brain regions. The experiment is classed as subcellular.
Norepinephrine transporter, sequence (Q9WTR4 whole entry): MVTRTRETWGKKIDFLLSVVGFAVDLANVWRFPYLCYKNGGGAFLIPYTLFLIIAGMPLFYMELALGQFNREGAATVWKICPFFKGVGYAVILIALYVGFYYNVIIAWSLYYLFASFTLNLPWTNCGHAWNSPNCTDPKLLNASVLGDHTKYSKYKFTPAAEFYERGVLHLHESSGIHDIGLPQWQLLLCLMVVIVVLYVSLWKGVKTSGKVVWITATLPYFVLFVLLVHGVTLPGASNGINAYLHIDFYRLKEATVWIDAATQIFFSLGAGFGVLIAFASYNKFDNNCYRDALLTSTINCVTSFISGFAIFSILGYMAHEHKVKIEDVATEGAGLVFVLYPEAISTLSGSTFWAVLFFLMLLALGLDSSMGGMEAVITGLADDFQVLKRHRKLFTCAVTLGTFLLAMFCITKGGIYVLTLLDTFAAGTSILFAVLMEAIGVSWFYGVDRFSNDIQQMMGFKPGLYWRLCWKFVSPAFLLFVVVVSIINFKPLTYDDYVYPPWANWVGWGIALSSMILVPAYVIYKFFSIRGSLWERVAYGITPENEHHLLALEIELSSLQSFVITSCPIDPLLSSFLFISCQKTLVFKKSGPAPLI
Experiment [3] addresses Sodium-dependent serotonin transporter (Rattus norvegicus, UniProt P31652). Briefly: Inhibition of high affinity re-uptake of [3H]5-HT (serotonin) into nerve ending synaptosomes. The experiment is classed as subcellular, Brain. Summed up:
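Synaptosomes (P2) from rat midbrain in modified KRH buffer (pH 7.4, with nialamide), preincubated with drug for 30 min at 4 °C, then 15 min at 37 °C. [3H]5-HT (~5 nM final) uptake ran for 5 min, then filtration and scintillation counting. IC50 from six concentrations in triplicate; Ki by Cheng–Prusoff, 2–4 experiments.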

Experiment [4] is described as follows: Uptake ratio Ki of norepinephrine relative to serotonin (5-HT) at monoamine transporter.
For experiment [5], the target named is Sodium-dependent dopamine transporter (Rattus norvegicus, UniProt P23977). Briefly: Ability to inhibit high affinity reuptake of [3H]DA from dopamine transporter into nerve endings synaptosomes. The experiment is classed as subcellular, Brain. The gist of the method: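 Rat striatal P2 synaptosomes in modified KRH buffer (pH 7.4, with nialamide), preincubated with drug for 30 min at 4 °C, then 15 min at 37 °C. Uptake of [3H]DA (~5 nM final) ran for 5 min and was stopped by cold Na-free buffer and filtration. IC50 from six concentrations in triplicate; Ki by Cheng–Prusoff, 2–4 experiments.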
Sodium-dependent dopamine transporter, sequence (P23977 whole entry): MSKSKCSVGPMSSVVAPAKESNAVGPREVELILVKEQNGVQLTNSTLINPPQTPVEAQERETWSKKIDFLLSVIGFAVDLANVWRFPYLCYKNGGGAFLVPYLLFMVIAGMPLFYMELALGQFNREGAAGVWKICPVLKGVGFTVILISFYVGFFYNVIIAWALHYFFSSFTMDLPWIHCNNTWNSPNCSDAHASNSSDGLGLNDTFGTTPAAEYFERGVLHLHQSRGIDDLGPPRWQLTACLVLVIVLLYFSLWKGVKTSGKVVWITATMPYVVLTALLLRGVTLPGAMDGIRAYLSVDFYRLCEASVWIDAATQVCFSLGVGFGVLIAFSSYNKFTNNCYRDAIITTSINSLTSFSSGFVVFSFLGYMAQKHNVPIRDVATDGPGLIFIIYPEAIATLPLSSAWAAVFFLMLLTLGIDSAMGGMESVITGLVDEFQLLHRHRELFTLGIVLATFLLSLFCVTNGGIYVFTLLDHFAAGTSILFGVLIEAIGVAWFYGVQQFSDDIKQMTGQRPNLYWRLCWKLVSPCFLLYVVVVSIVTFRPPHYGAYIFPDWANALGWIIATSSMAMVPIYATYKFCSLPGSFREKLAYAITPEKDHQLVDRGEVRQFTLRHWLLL

Experiment [6] is described as follows: Uptake ratio Ki of dopamine relative to serotonin (5-HT) at monoamine transporter.

Sodium-dependent serotonin transporter, sequence (P31652 whole entry): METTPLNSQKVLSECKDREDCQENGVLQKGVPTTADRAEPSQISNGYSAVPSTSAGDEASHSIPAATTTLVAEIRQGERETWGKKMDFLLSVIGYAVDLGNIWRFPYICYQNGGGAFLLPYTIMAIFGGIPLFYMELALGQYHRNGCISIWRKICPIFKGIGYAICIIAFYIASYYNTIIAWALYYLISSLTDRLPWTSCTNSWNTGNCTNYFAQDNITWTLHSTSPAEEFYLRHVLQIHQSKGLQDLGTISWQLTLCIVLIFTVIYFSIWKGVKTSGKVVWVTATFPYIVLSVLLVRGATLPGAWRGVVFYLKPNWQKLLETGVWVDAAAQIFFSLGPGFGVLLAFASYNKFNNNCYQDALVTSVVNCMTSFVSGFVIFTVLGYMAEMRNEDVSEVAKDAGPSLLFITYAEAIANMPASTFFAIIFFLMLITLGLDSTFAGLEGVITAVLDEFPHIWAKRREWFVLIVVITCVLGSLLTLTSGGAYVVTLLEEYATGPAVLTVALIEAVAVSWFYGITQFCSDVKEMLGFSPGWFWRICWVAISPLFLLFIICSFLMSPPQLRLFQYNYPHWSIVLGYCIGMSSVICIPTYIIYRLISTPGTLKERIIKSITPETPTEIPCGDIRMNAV

On to `COC(=O)C1C2CC3CCC1N3C/C2=C\c1ccc(Br)c(Cl)c1` (stereo not drawn), for which the Ratio is 0.08 in experiment [1], 200 in experiment [4] and 2360 in experiment [6]. Besides, the Ki in experiment [2] stood at 459 nM; in experiment [3], 2.3 nM; in experiment [5], 5420 nM.
As for `COC(=O)C1C2CC3CCC1N3C/C2=C\c1ccc(OC)cc1` (stereo not drawn), the figures for the Ratio in experiment [1], in experiment [4] and in experiment [6] were 0.06, 3.3 and 55.9, respectively. The Ki in experiment [2] was determined as 187 nM; in experiment [3], 56 nM; in experiment [5], 3130 nM.
For the compound `COC(=O)C1C2CC3CCC1N3C/C2=C\c1ccc(F)cc1` (stereo not drawn), the values for the Ratio in experiment [1], in experiment [4] and in experiment [6] were 0.09, 1.7 and 19.7, respectively. Further, the Ki in experiment [2] amounted to 584 nM; in experiment [3], 335 nM; in experiment [5], 6620 nM.
For the compound `Cc1ccc(/C=C2\CN3C4CCC3C(COC(=O)c3ccccc3)C2C4)cc1Cl` (stereo not drawn), the figures for the inhibition constant Ki in experiment [2], in experiment [3] and in experiment [5] were over 10000 nM, 2 nM and over 10000 nM, respectively. In addition, the Ratio in experiment [4] and in experiment [6] was over 20000 throughout.
As to `O=C(OCC1C2CC3CCC1N3C/C2=C\c1ccc(I)cc1)c1ccccc1` (stereo not drawn), the values for the Ratio in experiment [1], in experiment [4] and in experiment [6] were under 0.82, 81900 and over 100000, respectively. Further, the Ki is 8190 nM in experiment [2] and over 10000 nM in experiment [5].
On to `COC(=O)C1C2CC3CCC1N3C/C2=C\c1cc(Cl)cc(Cl)c1` (stereo not drawn), for which the Ratio in experiment [1] came to 0.73; in experiment [4] it was 9.4; in experiment [6], 12.8. The Ki amounted to 4100 nM in experiment [2], 437 nM in experiment [3] and 5600 nM in experiment [5].
`COC(=O)C1C2CC3CCC1N3C/C2=C\c1ccc(C)c(C)c1` (stereo not drawn): the Ki in experiment [2] came out at 659 nM; in experiment [3], 10.1 nM. For the same compound, the Ratio in experiment [4] was determined as 65.
For the compound `Clc1ccc(/C=C2\CN3C4CCC3C(COc3ccc(I)cc3)C2C4)cc1Cl` (stereo not drawn), the Ratio in experiment [1] came to 0.18; in experiment [4] it was 2.1; in experiment [6], 11.7. The Ki came out at 2510 nM in experiment [2], 1170 nM in experiment [3] and 13700 nM in experiment [5].
Regarding `O=C(OCC1C2CC3CCC1N3C/C2=C\c1ccc(Cl)c(Cl)c1)c1ccccc1` (stereo not drawn), the results for the Ratio in experiment [1], in experiment [4] and in experiment [6] were 0.22, 990 and 4550, respectively. The inhibition constant Ki in experiment [2] came out at 3070 nM; in experiment [3] it was 3.1 nM; in experiment [5] it was 14100 nM.
`COC(=O)C1C2CC3CCC1N3C/C2=C\c1ccc(I)cc1Cl` (stereo not drawn): the Ratio in experiment [1] is 0.08; in experiment [4] it was 6.9; in experiment [6] it was 89.7. Further, the Ki worked out at 508 nM in experiment [2], 74 nM in experiment [3] and 6640 nM in experiment [5].
Turning to `O=C(OCC1C2CC3CCC1N3C/C2=C\c1ccc(I)c(Cl)c1)c1ccccc1` (stereo not drawn), the Ki in experiment [2] and in experiment [5] was over 10000 nM throughout. For the same compound, the Ratio in experiment [4] and in experiment [6] was over 6e+06 each time.
For `COC(=O)C1C2CC3CCC1N3C/C2=C\c1ccc(C(F)(F)F)cc1` (stereo not drawn), the Ki in experiment [2] is 1830 nM; in experiment [3] it was 12.6 nM. Besides, the Ratio in experiment [4] stood at 145.
Regarding `COC(=O)C1C2CC3CCC1N3C/C2=C\c1ccc2ccc3cccc4ccc1c2c34` (stereo not drawn), the Ki was found to be 860 nM in experiment [3] and 9920 nM in experiment [5]. The Ratio in experiment [6] was 11.5.
In the case of `COC(=O)C1C2CC3CCC1N3C/C2=C\c1ccc(C(C)C)cc1` (stereo not drawn), the Ki in experiment [2] stood at 1110 nM; in experiment [3], 10.2 nM. For the same compound, the Ratio in experiment [4] is 109.
In the case of `O=C(CCCCCCCCCC(=O)OCC1C2CC3CCC1N3C/C2=C\c1ccc(Cl)c(Cl)c1)OCC1C2CC3CCC1N3C/C2=C\c1ccc(Cl)c(Cl)c1` (stereo not drawn), the Ki in experiment [2] is over 10000 nM; in experiment [3], 8.5 nM; in experiment [5], over 10000 nM. In addition, the Ratio in experiment [4] and in experiment [6] was over 1170 each time.
